According to ChEMBL document CHEMBL1128325, “Microsphere formation in a series of derivatized alpha-amino acids: properties, molecular modeling, and oral delivery of salmon calcitonin” (J Med Chem, 1995):

experiment: Partition coefficient (logP); type: physicochemical; conditions: octanol/water
Outline: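 Computed rather than measured: derived from the reported experimental log P values of the parent amino acids by adding fragment constants for the N-substituent.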

logP | SMILES
-0.7 | CC(=O)NC(Cc1ccccc1)C(=O)O (stereo unspecified) [AFALANINE]

same assay, conditions: octanol/water; read-out: logP

logP | SMILES
-2.79 | O=C(O)CC(NC(=O)c1ccccc1)C(=O)O (stereo unspecified)
-2.24 | O=C(NC(Cc1ccc(O)cc1)C(=O)O)c1ccccc1 (stereo unspecified)
-0.13 | COC(=O)C(Cc1ccccc1)NC(=O)c1ccccc1 (stereo unspecified)
-2.02 | NCCCCC(NC(=O)c1ccccc1)C(=O)O (stereo unspecified)
-2.29 | O=C(O)CCC(NC(=O)c1ccccc1)C(=O)O (stereo unspecified)
-2.09 | NCCCC(NC(=O)c1ccccc1)C(=O)O (stereo unspecified)
-3.98 | O=C(O)C(CO)NS(=O)(=O)c1ccccc1 (stereo unspecified)
-1.69 | CC(C)CC(NS(=O)(=O)c1ccccc1)C(=O)O (stereo unspecified)
-0.63 | O=C(NC(Cc1ccccc1)C(=O)O)c1ccccc1 (stereo unspecified)
-2.68 | O=C([O-])CNC(=O)c1ccccc1.[Na+]
-1.3 | CC(C)C(NC(=O)c1ccccc1)C(=O)O (stereo unspecified)
-1.11 | O=C(NC(Cc1ccccc1)C(=O)O)OCc1ccccc1 (stereo unspecified)
-0.43 | CN(C)C(Cc1ccccc1)C(=O)O (stereo unspecified)
-1.76 | CC(=O)NC(Cc1ccccc1)C(N)=O (stereo unspecified)
-1.41 | O=C(O)C(Cc1ccccc1)NS(=O)(=O)c1ccccc1 (stereo unspecified)
-1.29 | O=C(NCCCC(NC(=O)c1ccccc1)C(=O)O)c1ccccc1 (stereo unspecified)
-1.21 | O=CNC(Cc1ccccc1)C(=O)O (stereo unspecified)
-1.22 | O=C(NCCCCC(NC(=O)c1ccccc1)C(=O)O)c1ccccc1 (stereo unspecified)
-0.13 | O=C(Cc1ccccc1)NC(Cc1ccccc1)C(=O)O (stereo unspecified)
-0.27 | O=C(NC(Cc1ccccc1)C(=O)O)C1CCCCC1 (stereo unspecified)
-1.34 | O=C(CC(=O)c1ccccc1)NC(Cc1ccccc1)C(=O)O (stereo unspecified)
-0.2 | COC(=O)C(Cc1ccccc1)NC(C)=O (stereo unspecified)
-0.53 | O=C(NC(Cc1ccccc1)C(=O)O)c1ccccc1O (stereo unspecified)
-0.93 | CNC(Cc1ccccc1)C(=O)O (stereo unspecified)
-2.8 | NCCCCC(NS(=O)(=O)c1ccccc1)C(=O)O (stereo unspecified)
-2.14 | CC(NC(=O)c1ccccc1)C(=O)O (stereo unspecified)
-0.77 | O=C(NC(Cc1ccccc1)C(=O)O)C1CCCC1 (stereo unspecified)
-0.91 | CC(C)CC(NC(=O)c1ccccc1)C(=O)O (stereo unspecified)
-1.89 | NC(=O)C(Cc1ccccc1)NC(=O)c1ccccc1 (stereo unspecified)
-1.8 | CC(C)C(NS(=O)(=O)c1ccccc1)C(=O)O (stereo unspecified)
